One series relates to L1210 (BR−) cells. The series is described as follows: internalization by confocal fluorescence microscopy and flow cytometry. It is filed as cell-based, murine. The settings on record: 5 µM, 37 °C. Background: Flow cytometry measures light scatter and fluorescence of single cells or particles in a stream.
The subject of series [1] is BR+ cancer cell lines (L1210FR, MX-1, ID8). The series is described as follows: internalization by confocal fluorescence microscopy and flow cytometry. Format: cell-based. To be noted: 5 µM, 37 °C. An outline of the steps: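 Adherent cells were seeded at 5 × 10^5 cells/mL overnight, then given medium containing 5 µM fluorescent probe. For leukemia cells, 1 mM DMSO stock was spiked into fresh suspensions to 5 µM final. Incubation ran 30 min–24 h at 37 °C; cells were then trypsinized as needed and washed twice in PBS. Flow cytometry used 488 nm excitation, 515–545 nm emission, ~10,000 cells. Confocal imaging used 488 nm excitation, 505–550 nm bandpass, 63× water objective.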

The next series relates to WI38 (BR−) cells. The series is described as follows: internalization by confocal fluorescence microscopy and flow cytometry. Format: cell-based, human. To be noted: 5 µM, 37 °C.
The subject of the next series is BR+ and BR- cell lines. In words: internalization of fluorescence-labeled paclitaxel by CFM and flow cytometry. Format: cell-based. To be noted: Figure S1. In outline:
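After probe exposure, cells trypsinised if needed, washed twice in PBS and resuspended in PBS. Flow cytometry: 488 nm excitation, emission at 530 nm (30 nm bandpass, 515–545 nm), about 10,000 cells counted per experiment, FITC fluorescence distribution analysed. Confocal: two-photon laser-scanning microscope, 488 nm excitation, emission 527 ± 23 nm (505–550 nm bandpass), cells on uncoated coverslip slide.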

Series [2] has as its system L1210FR murine lymphocytic leukemia cell line (BR+). In words: standard MTT cytotoxicity assay, continuous incubation. It is filed as cell-based. For orientation: Formazan colour is commonly taken as a measure of viable cells.
Series [3] deals with MX-1 human breast carcinoma cell line (BR+). The description is as above. Format: cell-based.
For series [4], the system named is ID8 murine ovarian carcinoma cell line (BR+). Described as above. It is filed as cell-based. To be noted: read-out: Cytotoxicity IC50, ID8; incubation at 37 °C for 48 h.
The test system of series [5] is L1210 murine lymphocytic leukemia cell line (BR−). The series is described as above. Format: cell-based. To be noted: read-out: Cytotoxicity IC50, L1210; incubation at 37 °C for 48 h.
Series [6] has as its system BR+ cancer cell lines (MX-1, L1210FR, ID8). In words: MTT cytotoxicity, text summaries pooled over BR+ cancer cell lines. Format: cell-based. In outline:
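Adherent cells seeded at 8,000–10,000/well and held 24 h at 37 °C before dosing; leukemia cells at 0.5–0.8 × 10^4/well suspended directly in test solutions. Final 0.5–5,000 nM from DMSO stocks, 37 °C, 5% CO2, 48 h or 72 h. Assay 2: 24 h exposure, PBS wash, GSH-OEt (6 equiv. to conjugate) added, further 48 h. MTT 0.5 mg/mL in PBS, 3 h, 37 °C.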

The subject of series [7] is WI38 human lung fibroblast cell line (BR−). The series is described as follows: standard MTT cytotoxicity assay, continuous incubation. It is filed as cell-based.
Series [8] relates to L1210FR murine lymphocytic leukemia cell line (BR+). In words: MTT Assay 2: 24 h incubation, PBS wash, GSH-OEt addition, further 48 h. Format: cell-based. The settings on record: read-out: Cytotoxicity IC50, L1210FR, Assay 2, GSH-OEt (6 equiv.), additional 48 h. In outline:
(§1)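 Cells grown in supplemented RPMI-1640 (5% FBS, 5% NuSerum, 1% PenStrep) at 37 °C, 5% CO2, then seeded at 0.5–1.5 × 10^4 cells/well. Test compound (from DMSO stock; DMSO ≤1%) was added for 24 h at 37 °C. Medium was then removed, cells were washed with PBS, and GSH-OEt (6 equiv. to conjugate) in fresh medium was added for 48 h more (72 h total). MTT (0.5 mg/mL, 3 h), formazan dissolved in acidic isopropanol/Triton X-100, A570. IC50 from four-parameter logistic fit; triplicate.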

Series [9] has the same test system. In words: MTT Assay 3: 24 h incubation, GSH-OEt addition without washing, further 48 h. It is filed as cell-based. To be noted: read-out: Cytotoxicity IC50, L1210FR, Assay 3, GSH-OEt (6 equiv.) added without wash, additional 48 h. In outline:
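L1210FR suspension cells in supplemented RPMI-1640 were exposed to test compound at 37 °C for 24 h; DMSO ≤1%. GSH-OEt (6 equiv.) in medium was then added directly, without washing, for a further 48 h (72 h total). Viability was read by MTT (0.5 mg/mL in PBS, 3 h, 37 °C), solubilized in 0.1 N HCl/isopropanol with 10% Triton X-100, at 570 nm. IC50 by four-parameter logistic fit; triplicate runs.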

The subject of series [10] is MX-1 human breast carcinoma cell line (BR+). The series is described as follows: MTT Assay 2: 24 h incubation, PBS wash, GSH-OEt addition, further 48 h. It is filed as cell-based. To be noted: read-out: Cytotoxicity IC50, MX-1, Assay 2, GSH-OEt (6 equiv.), additional 48 h. In outline: as §1
[11] abbreviates: read-out: Cytotoxicity IC50, L1210FR, Assay 1, 37 °C, 72 h, no GSH-OEt.
The mark [12] stands for this setting: read-out: Cytotoxicity IC50, L1210FR, incubation at 37 °C for 48 h.
[13] abbreviates: read-out: Cytotoxicity IC50, MX-1, Assay 1, 37 °C, 72 h, no GSH-OEt.
[14] abbreviates: read-out: Cytotoxicity IC50, MX-1, incubation at 37 °C for 48 h.
[15] abbreviates: read-out: Cytotoxicity IC50, WI38, Assay 1, 37 °C, 72 h, no GSH-OEt.
Where [16] appears, read: read-out: Cytotoxicity IC50, WI38, incubation at 37 °C for 48 h.

Read-outs that look alike come from different tables or passages of the source.

Consider Biotin-NH-PEG3-(CH2)2-NH-FITC [probe 5], for which the “internalization into L1210 cells” value in the series on L1210 (BR−) cells is “no appreciable internalization”. In [1], the “internalization into BR+ cancer cell lines” value was “highly target-specific and efficient internalization”. In addition, the “internalization into WI38 cells” value with WI38 (BR−) cells is “no appreciable internalization”.

In the case of “7-(4-Fluoresceinyl)butanoylpaclitaxel [compound 6]”, the “internalization across BR+ and BR- cell lines” value in the series with BR+ and BR- cell lines is given as “nonspecific internalization”.

For the compound `CC(=O)O[C@@]12CO[C@@H]1C[C@H](O)[C@@]1(C)C(=O)[C@H](OC(=O)C3CC3)C3=C(C)[C@@H](OC(=O)[C@H](O)[C@H](C=C(C)C)NC(=O)OC(C)(C)C)C[C@@](O)([C@@H](OC(=O)c4ccccc4)[C@H]21)C3(C)C` [Taxoid 3, SB-T-1214, reference compound], the IC50 in series [2] (setting [11]) was 2.32 ± 1.41 nM; in series [2] (setting [12]), 4.18 ± 1.8 nM; in series [3] (setting [13]) it was 2.66 ± 0.16 nM; in [3] (setting [14]) it was 4.13 ± 2.59 nM; in series [4] it was 0.17 ± 0.14 nM; in series [5], 7.05 ± 1.38 nM. Also, the IC50 in series [6] (read-out: Cytotoxicity IC50, MX-1 and L1210FR, free drug, range, 72 h incubation (Assay 1)) is 2.32 to 2.66 nM; in series [7] (setting [15]), 4.89 ± 2.24 nM; in series [7] (setting [16]), 5.23 ± 0.27 nM.

Turning to “Biotin-(SS-Linker)-SB-T-1214 [conjugate 4]”, the IC50 amounted to 12.3 ± 2.8 nM in [2] (setting [11]); 13.4 ± 6.8 nM in [2] (setting [12]); 4.66 ± 0.87 nM in series [3] (setting [13]); 15.4 ± 4.2 nM in series [3] (setting [14]); 4.32 ± 1.58 nM in series [4]; 5.15 ± 2.85 nM in [8]. The IC50 in series [5] was 481 ± 34 nM; in [6] (read-out: Cytotoxicity IC50, BR+ cancer cells (MX-1, L1210FR), Assay 2, range, 24 h, PBS wash, GSH-OEt, additional 48 h), 3.85 to 6.6 nM; in series [9], 2.92 ± 2.34 nM; in series [10] it was 3.85 ± 0.14 nM; in [7] (setting [15]) it was 645 ± 97 nM; in series [7] (setting [16]) it was 670 ± 89 nM. In addition, the “potency times lower than free taxoid 3 against three BR+ cancer cell lines” value in series [6] (48 h incubation) is recorded as 3–30 times. The “cancer cell selectivity (BR-specificity), BR+ cancer cells vs BR− WI38 cells” value in [6] (Assay 2) is “two-orders of magnitude difference”.

As a reminder, the IC50 is the concentration that gives 50% inhibition.

(Values after PMC4359053 (Journal of medicinal chemistry, 2015).)
